# Source: ChEMBL document CHEMBL4052710 (Bioorg Med Chem Lett, 2017)
# Calls of active or inactive are those of the source. No cut-off for these calls is given here.
# Experiments:
# T47D [1] = experiment: Induction of apoptosis in human T47D cells assessed as necrotic cells level at 1 uM incubated for 48 hrs by annexin V-FITC and propidium iodide staining based flow cytometry (reference value: 2.79%); type: functional
# T47D [2] = experiment: Induction of apoptosis in human T47D cells assessed as viable cells level at 0.25 uM incubated for 48 hrs by annexin V-FITC and propidium iodide staining based flow cytometry (reference value: 96%); type: functional
# T47D [3] = experiment: Induction of apoptosis in human T47D cells assessed as late apoptotic cells level at 0.5 uM incubated for 48 hrs by annexin V-FITC and propidium iodide staining based flow cytometry (reference value: 0.48%); type: functional
# A549 [4] = experiment: Growth inhibition of human A549 cells incubated for 72 hrs by CCK8 assay; type: functional, cell-based; details: A549, 72 h
# T47D [5] = experiment: Induction of apoptosis in human T47D cells incubated for 48 hrs by annexin V-FITC and propidium iodide staining based flow cytometry; type: functional, cell-based
# T47D [6] = experiment: Growth inhibition of human T47D cells incubated for 72 hrs at 10 uM by CCK8 assay; type: functional; details: read-out: GI
# Summary of the method: (§1)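 CCK8 viability assay on a panel of human cancer cell lines, with an initial screen at fixed concentrations of 1 µM and 10 µM.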
# T47D [7] = experiment: Induction of apoptosis in human T47D cells assessed as viable cells level at 1 uM incubated for 48 hrs by annexin V-FITC and propidium iodide staining based flow cytometry (reference value: 96%); type: functional
# [8] = molecular target: CDK7/Cyclin H/MNAT1 (Homo sapiens) (UniProt P51946+P50613+P51948); experiment: Inhibition of human CDK7/CyclinH/MAT1 at 1 uM by enzymatic radiometric assay; type: protein-complex assay
# T47D [9] = experiment: Induction of apoptosis in human T47D cells assessed as late apoptotic cells level at 0.25 uM incubated for 48 hrs by annexin V-FITC and propidium iodide staining based flow cytometry (reference value: 0.48%); type: functional
# NCI-H460 [10] = experiment: Growth inhibition of human H460 cells incubated for 72 hrs at 10 uM by CCK8 assay; type: functional; details: NCI-H460, 72 h, read-out: GI; summary of the method: as §1
# SiHa [11] = experiment: Growth inhibition of human SiHa cells incubated for 72 hrs at 10 uM by CCK8 assay; type: functional; details: read-out: GI; summary of the method: as §1
# [12] = molecular target: CDK9/cyclin T1 (Homo sapiens) (UniProt O60563+P50750); experiment: Inhibition of human CDK9/CyclinT1 at 1 uM by enzymatic radiometric assay; type: protein-complex assay
# T47D [13] = experiment: Induction of apoptosis in human T47D cells assessed as necrotic cells level at 0.25 uM incubated for 48 hrs by annexin V-FITC and propidium iodide staining based flow cytometry (reference value: 2.79%); type: functional
# A549 [14] = experiment: Growth inhibition of human A549 cells incubated for 72 hrs at 10 uM by CCK8 assay; type: functional; details: A549, 72 h, read-out: GI; summary of the method: as §1
# Mus musculus = experiment: Toxicity in mouse 4T1 cells xenografted BALB/C mouse assessed as induction of body weight loss at 50 to 150 mg/kg/day, ip dosed for 21 consecutive days; type: organism-based; details: in vivo
# Summary of the method: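 Tumor cells were implanted orthotopically into the mammary fat pads of female BALB/c mice aged 6-8 weeks. Once tumors averaged 100 mm3, mice received daily IP injections of 50, 100 or 150 mg/kg/day, or solvent control, for 21 consecutive days. Body weight was tracked and reported as mean with SD.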
# [15] = molecular target: CDK6/cyclin D3 (Homo sapiens) (UniProt P30281+Q00534); experiment: Inhibition of human CDK6/CyclinD3 at 1 uM by enzymatic radiometric assay; type: protein-complex assay
# 4T1 = experiment: Antitumor activity against mouse 4T1 cells xenografted in BALB/C mouse assessed as inhibition of tumor growth at 50 to 150 mg/kg/day, ip dosed for 21 consecutive days; type: functional, organism-based
# Summary of the method: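 Cells implanted orthotopically into mammary fat pads of female BALB/c mice aged 6-8 weeks. Dosing began once tumours averaged 100 mm3: daily IP injection at 50, 100 or 150 mg/kg/day for 21 consecutive days, with a solvent control group. Tumour volume and body weight were followed, given as mean ± SD.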
# [16] = molecular target: CDK2/Cyclin A2 (Homo sapiens) (UniProt P24941+P20248); experiment: Inhibition of human CDK2/CyclinA at 1 uM by enzymatic radiometric assay; type: protein-complex assay
# Summary of the method: (§2)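 Kinase panel run through the Eurofins KinaseProfiler, with compound at a fixed 1 µM. Values are means of two independent experiments.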
# CDK9/cyclin T1 = CDK9/cyclin T1 (Homo sapiens, UniProt P50750); experiment: Inhibition of human CDK9/CyclinT1 by enzymatic radiometric assay; type: protein-complex assay
# Summary of the method: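 IC50 was determined through a commercial kinase profiling service. Values are the mean of two independent experiments.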
# T47D [17] = experiment: Induction of apoptosis in human T47D cells assessed as late apoptotic cells level at 5 uM incubated for 48 hrs by annexin V-FITC and propidium iodide staining based flow cytometry (reference value: 0.48%); type: functional
# [18] = molecular target: CDK12/Cyclin K (Homo sapiens) (UniProt O75909+Q9NYV4); experiment: Inhibition of human CDK12/CyclinK at 1 uM by enzymatic radiometric assay; type: protein-complex assay; summary of the method: as §2
# NCI-H460 [19] = experiment: Growth inhibition of human H460 cells incubated for 72 hrs at 1 uM by CCK8 assay; type: functional; details: NCI-H460, 72 h, read-out: GI; summary of the method: as §1
# T47D [20] = experiment: Inhibition of cell migration of human T47D cells at 0.5 to 5 uM incubated for 16 hrs by transwell cell migration assay; type: functional, cell-based
# Summary of the method: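 T47D cells were assayed by transwell migration. After 16 h incubation, migrated cells were counted by microscope in five random fields per chamber.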
# T47D [21] = experiment: Induction of apoptosis in human T47D cells assessed as early apoptotic cells level at 0.5 uM incubated for 48 hrs by annexin V-FITC and propidium iodide staining based flow cytometry (reference value: 0.75%); type: functional
# T47D [22] = experiment: Growth inhibition of human T47D cells incubated for 72 hrs by CCK8 assay; type: functional, cell-based
# NCI-H1299 = experiment: Growth inhibition of human H1299 cells incubated for 72 hrs at 10 uM by CCK8 assay; type: functional; details: NCI-H1299, 72 h, read-out: GI; summary of the method: as §1
# [23] = molecular target: CDK3/Cyclin E (Homo sapiens) (UniProt P24864+Q00526); experiment: Inhibition of human CDK3/CyclinE at 1 uM by enzymatic radiometric assay; type: protein-complex assay; summary of the method: as §2
# T47D [24] = experiment: Induction of apoptosis in human T47D cells assessed as necrotic cells level at 0.5 uM incubated for 48 hrs by annexin V-FITC and propidium iodide staining based flow cytometry (reference value: 2.79%); type: functional
# [25] = molecular target: Cyclin-dependent kinase 1/cyclin B1 (Homo sapiens) (UniProt P06493+P14635); experiment: Inhibition of human CDK1/CyclinB at 1 uM by enzymatic radiometric assay; type: protein-complex assay; summary of the method: as §2
# SiHa [26] = experiment: Growth inhibition of human SiHa cells incubated for 72 hrs at 1 uM by CCK8 assay; type: functional; details: read-out: GI; summary of the method: as §1
# [27] = molecular target: Cyclin-dependent kinase 2/cyclin E1 (Homo sapiens) (UniProt P24864+P24941); experiment: Inhibition of human CDK2/CyclinE at 1 uM by enzymatic radiometric assay; type: protein-complex assay; summary of the method: as §2
# T47D [28] = experiment: Induction of apoptosis in human T47D cells assessed as early apoptotic cells level at 1 uM incubated for 48 hrs by annexin V-FITC and propidium iodide staining based flow cytometry (reference value: 0.75%); type: functional
# OVCAR-5 = experiment: Growth inhibition of human OVCAR5 cells incubated for 72 hrs at 10 uM by CCK8 assay; type: functional; details: OVCAR-5, 72 h, read-out: GI; summary of the method: as §1
# NCI-H460 [29] = experiment: Growth inhibition of human H460 cells incubated for 72 hrs by CCK8 assay; type: functional, cell-based; details: NCI-H460, 72 h
# Sequence of Cyclin-dependent kinase 1/cyclin B1 (Homo sapiens) (P06493 whole entry, looked up): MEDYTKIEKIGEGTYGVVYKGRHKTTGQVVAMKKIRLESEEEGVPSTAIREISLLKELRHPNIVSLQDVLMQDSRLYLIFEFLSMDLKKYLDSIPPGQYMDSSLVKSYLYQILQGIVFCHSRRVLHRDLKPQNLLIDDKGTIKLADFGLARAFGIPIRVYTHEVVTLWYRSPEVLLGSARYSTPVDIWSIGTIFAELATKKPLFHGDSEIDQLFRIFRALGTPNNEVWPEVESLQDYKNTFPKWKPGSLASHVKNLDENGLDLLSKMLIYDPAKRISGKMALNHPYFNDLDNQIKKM
# Sequence of Cyclin-dependent kinase 1/cyclin B1 (Homo sapiens) (P14635 whole entry, looked up): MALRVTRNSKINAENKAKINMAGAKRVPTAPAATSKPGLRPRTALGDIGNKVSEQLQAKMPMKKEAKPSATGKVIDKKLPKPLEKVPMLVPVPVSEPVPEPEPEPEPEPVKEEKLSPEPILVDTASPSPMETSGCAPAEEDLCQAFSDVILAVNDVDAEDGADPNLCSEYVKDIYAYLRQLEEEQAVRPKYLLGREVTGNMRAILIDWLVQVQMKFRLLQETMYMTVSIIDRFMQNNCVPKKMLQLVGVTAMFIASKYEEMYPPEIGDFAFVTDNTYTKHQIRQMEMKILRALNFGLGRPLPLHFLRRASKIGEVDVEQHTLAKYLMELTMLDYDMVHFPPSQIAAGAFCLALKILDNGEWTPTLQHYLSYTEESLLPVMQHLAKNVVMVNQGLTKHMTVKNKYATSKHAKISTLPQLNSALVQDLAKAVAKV
# Sequence of CDK12/Cyclin K (Homo sapiens) (O75909 whole entry, looked up): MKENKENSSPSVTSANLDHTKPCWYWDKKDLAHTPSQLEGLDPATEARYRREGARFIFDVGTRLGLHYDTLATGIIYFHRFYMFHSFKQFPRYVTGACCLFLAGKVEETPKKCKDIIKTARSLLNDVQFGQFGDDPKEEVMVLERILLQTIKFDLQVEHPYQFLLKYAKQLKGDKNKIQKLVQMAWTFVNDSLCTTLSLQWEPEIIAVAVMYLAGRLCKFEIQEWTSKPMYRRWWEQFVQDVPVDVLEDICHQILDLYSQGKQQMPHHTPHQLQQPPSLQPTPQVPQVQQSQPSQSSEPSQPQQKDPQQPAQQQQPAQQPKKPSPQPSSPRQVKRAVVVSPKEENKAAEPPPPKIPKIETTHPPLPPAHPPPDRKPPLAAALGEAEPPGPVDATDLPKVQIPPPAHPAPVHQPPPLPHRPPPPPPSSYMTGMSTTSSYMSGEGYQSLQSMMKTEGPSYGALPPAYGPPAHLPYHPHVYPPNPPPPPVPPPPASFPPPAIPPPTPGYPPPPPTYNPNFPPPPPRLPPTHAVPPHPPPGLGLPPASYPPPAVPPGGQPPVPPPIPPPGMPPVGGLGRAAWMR
# Sequence of CDK12/Cyclin K (Homo sapiens) (Q9NYV4 whole entry, looked up): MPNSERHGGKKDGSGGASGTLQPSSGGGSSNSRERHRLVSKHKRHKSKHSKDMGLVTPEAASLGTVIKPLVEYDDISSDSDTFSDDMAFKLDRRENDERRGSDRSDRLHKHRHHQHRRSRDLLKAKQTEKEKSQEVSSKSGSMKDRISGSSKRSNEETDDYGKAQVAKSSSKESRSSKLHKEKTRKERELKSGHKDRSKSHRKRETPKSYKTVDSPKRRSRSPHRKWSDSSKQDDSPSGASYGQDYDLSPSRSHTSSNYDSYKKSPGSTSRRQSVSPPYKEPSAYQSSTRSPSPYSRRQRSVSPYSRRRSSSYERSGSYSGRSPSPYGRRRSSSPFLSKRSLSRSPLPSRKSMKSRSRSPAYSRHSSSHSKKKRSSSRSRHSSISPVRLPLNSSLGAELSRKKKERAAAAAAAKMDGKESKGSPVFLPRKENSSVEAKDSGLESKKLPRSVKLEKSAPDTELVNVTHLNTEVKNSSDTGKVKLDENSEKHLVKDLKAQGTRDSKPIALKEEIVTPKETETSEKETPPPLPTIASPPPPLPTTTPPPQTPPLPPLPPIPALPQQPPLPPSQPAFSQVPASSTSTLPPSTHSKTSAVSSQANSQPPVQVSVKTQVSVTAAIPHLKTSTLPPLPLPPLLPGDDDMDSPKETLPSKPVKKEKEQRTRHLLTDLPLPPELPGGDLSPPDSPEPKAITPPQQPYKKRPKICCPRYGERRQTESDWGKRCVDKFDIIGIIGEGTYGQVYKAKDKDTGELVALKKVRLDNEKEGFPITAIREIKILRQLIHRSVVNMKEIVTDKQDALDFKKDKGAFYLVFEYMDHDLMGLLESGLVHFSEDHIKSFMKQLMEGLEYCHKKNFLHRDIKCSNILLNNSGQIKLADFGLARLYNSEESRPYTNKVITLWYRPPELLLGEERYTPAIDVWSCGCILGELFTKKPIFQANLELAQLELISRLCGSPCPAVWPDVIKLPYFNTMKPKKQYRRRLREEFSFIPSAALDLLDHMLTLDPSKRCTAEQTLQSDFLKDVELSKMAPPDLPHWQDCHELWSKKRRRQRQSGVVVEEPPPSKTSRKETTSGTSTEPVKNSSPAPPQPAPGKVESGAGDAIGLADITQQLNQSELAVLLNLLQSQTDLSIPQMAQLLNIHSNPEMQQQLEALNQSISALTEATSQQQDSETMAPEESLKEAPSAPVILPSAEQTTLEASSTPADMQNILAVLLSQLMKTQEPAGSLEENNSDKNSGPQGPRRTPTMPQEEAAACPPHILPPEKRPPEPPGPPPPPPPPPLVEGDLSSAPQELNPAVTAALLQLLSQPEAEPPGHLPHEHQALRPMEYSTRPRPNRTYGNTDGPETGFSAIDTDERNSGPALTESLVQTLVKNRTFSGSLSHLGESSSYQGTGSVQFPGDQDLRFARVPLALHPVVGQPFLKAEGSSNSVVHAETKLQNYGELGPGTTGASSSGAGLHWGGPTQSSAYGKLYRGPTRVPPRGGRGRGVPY
# Sequence of CDK9/cyclin T1 (O60563 whole entry): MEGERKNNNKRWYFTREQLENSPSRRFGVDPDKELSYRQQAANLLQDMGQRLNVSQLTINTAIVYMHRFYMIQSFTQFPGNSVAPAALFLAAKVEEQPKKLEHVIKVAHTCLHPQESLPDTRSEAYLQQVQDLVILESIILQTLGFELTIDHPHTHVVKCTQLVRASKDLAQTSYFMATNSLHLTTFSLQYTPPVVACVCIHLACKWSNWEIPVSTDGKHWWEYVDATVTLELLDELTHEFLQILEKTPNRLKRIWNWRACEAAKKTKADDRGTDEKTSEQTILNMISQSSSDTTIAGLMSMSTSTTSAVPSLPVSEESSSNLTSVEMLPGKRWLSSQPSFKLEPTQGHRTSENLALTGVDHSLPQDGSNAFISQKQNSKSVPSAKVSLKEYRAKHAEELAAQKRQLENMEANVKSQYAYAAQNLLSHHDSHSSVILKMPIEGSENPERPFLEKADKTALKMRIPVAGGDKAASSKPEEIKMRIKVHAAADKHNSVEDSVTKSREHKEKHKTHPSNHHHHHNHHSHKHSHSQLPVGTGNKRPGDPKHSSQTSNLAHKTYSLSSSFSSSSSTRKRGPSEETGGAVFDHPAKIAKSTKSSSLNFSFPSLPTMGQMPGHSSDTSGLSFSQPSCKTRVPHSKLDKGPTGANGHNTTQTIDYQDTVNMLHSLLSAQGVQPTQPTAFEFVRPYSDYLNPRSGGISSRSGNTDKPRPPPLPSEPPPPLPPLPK
# Sequence of CDK9/cyclin T1 (P50750 whole entry): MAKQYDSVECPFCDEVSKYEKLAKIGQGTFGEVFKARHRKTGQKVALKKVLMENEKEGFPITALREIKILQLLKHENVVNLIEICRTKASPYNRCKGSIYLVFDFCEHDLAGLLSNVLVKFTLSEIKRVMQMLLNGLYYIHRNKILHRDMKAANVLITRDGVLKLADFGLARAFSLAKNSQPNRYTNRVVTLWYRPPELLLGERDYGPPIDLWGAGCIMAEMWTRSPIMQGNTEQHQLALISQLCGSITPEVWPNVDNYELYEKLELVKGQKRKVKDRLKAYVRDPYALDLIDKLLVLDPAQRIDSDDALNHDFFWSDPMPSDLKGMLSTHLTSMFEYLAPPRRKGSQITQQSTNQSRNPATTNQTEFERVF
# Sequence of CDK3/Cyclin E (Homo sapiens) (P24864 whole entry, looked up): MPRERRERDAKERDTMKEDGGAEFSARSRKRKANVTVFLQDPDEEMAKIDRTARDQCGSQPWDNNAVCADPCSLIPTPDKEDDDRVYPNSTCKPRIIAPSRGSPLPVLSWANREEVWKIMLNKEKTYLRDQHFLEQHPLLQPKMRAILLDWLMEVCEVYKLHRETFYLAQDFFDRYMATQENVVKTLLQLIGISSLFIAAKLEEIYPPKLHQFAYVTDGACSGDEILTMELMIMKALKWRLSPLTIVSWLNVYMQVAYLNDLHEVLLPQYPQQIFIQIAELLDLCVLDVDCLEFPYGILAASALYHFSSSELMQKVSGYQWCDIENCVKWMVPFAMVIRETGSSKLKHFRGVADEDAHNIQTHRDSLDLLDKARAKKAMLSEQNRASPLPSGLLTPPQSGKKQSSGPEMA
# Sequence of CDK3/Cyclin E (Homo sapiens) (Q00526 whole entry, looked up): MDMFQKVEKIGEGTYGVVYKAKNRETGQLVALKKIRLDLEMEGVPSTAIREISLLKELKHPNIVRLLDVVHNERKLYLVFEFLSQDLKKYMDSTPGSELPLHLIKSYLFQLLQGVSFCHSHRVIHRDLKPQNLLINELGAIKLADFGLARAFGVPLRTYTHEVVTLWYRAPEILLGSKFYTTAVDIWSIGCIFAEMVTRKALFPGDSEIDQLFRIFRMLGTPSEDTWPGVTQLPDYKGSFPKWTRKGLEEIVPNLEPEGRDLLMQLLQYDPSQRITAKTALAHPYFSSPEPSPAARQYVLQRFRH
smiles,measurement,setting,value
CN(C)C(=O)c1cc2cnc(Nc3ccc(NC(=O)C4(C(=O)Nc5ccc(F)cc5)CC4)cc3)nc2n1C1CCCC1,Activity,T47D [1],1.39%
same,Activity,T47D [2],94.2%
same,Activity,T47D [3],3.58%
same,IC50,A549 [4],456 nM
same,Activity,T47D [5],Dose-dependent effect
same,inhibition of growth at 10 µM,T47D [6],105%
same,Activity,T47D [7],90.5%
same,inhibition,[8],7%
same,Activity,T47D [9],3.28%
same,inhibition of growth at 10 µM,NCI-H460 [10],102%
same,inhibition of growth at 10 µM,SiHa [11],98%
same,inhibition,[12],98%
same,Activity,T47D [13],2.01%
same,inhibition of growth at 10 µM,A549 [14],102%
same,Activity,Mus musculus,Non-Toxic
same,inhibition,[15],71%
same,TGI,4T1,Dose-dependent effect
same,inhibition,[16],29%
same,IC50,CDK9/cyclin T1,12 nM
same,Activity,T47D [17],5.29%
same,inhibition,[18],24%
same,inhibition of growth at 1 µM,NCI-H460 [19],79.9%
same,inhibition,T47D [20],Active
same,Activity,T47D [21],0.65%
same,IC50,T47D [22],358 nM
same,inhibition of growth at 10 µM,NCI-H1299,90.8%
same,inhibition,[23],65%
same,Activity,T47D [24],2.69%
same,inhibition,[25],73%
same,inhibition of growth at 1 µM,SiHa [26],36.5%
same,inhibition,[27],85%
same,Activity,T47D [28],3.16%
same,inhibition of growth at 10 µM,OVCAR-5,79.7%
same,IC50,NCI-H460 [29],359 nM
